Experimental data published in article PMC4398655 (Bioorganic & medicinal chemistry, 2015).
Entries after “also recorded” stand apart in the source; their conditions may differ. Like-named read-outs stand apart in the source and are kept apart here.

Experiments:
[1] = system: PC-3 prostate cancer cells; conditions: 10 μM for 72 h, relative percent cell viability only; cited from earlier work
[2] = system: HCT-116 colon cancer cells; conditions: 10 μM for 72 h, relative percent cell viability only; cited from earlier work
[3] = system: MCF-7 breast cancer cells; conditions: 10 μM for 72 h, relative percent cell viability only; cited from earlier work
[4] = system: PC-3 prostate cancer cells; test: Morphological analysis by microscopy, PC-3; type: cell-based, human; conditions: 68 h
Outline: (§1)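 Cells from the MTT setup, with and without test compound, were photographed at 68 h on an inverted microscope for each triplicate treatment. Images for the different concentrations were compared double-blind for cell size, shape and number.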

[5] = system: six human cancer cell lines (HCT-116, S1, DU-145, PC-3, MDA-MB-231, MCF-7); test: MTT cell cytotoxicity assay, panel of cancer cell lines; type: cell-based; conditions: for IC50: Homo sapiens
Outline: (§2)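 Cell lines grown as adherent monolayers in DMEM with 10% FBS at 37°C, 5% CO2. Trypsinised cells seeded at 5×10^3 cells/well and exposed to test compound at 0.1 to 100 μM for 72 h. MTT (4 mg/ml) added for 4 h, formazan dissolved in DMSO, and absorbance read at 570 nm. IC50 derived from survival curves by the Bliss method. Mean±SD from at least three experiments, each in triplicate.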

[6] = system: HCT-116 colon cancer cells; test: Morphological analysis by microscopy, HCT-116; type: cell-based, human; conditions: 68 h
Outline: as §1

[7] = system: PC-3 prostate cancer cells; test: MTT cell cytotoxicity assay, PC-3; type: cell-based; conditions: Homo sapiens, 72 h, read-out: IC50 ± SD, PC3
Outline: as §2

[8] = system: ABCB1 (P-glycoprotein, MDR1); test: MTT cell cytotoxicity assay, ABCB1 overexpressing cells; type: cell-based; conditions: human, HEK293/ABCB1 cells (P-glycoprotein overexpressing)
[9] = system: HEK293/pcDNA3.1 human primary embryonic kidney cells; test: MTT cell cytotoxicity assay, HEK293/pcDNA3.1; type: cell-based; conditions: HEK293, 72 h, read-out: IC50 ± SD, HEK 293/pcDNA.3.1
Outline: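 Empty-vector-transfected HEK293 cells, grown adherent in DMEM + 10% FBS at 37°C, 5% CO2, were trypsinised and seeded at 5×10³ cells/well. Test compound was added at 0.1–100 μM for 72 h. MTT solution (4 mg/ml) was then added for 4 h, and formazan was dissolved in DMSO and read at 570 nm. IC50 was derived from survival curves by the Bliss method; mean±SD from ≥3 experiments, each in triplicate.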

[10] = read-out: mean IC50 values in all the cancer cell lines tested

For `CC(=O)/C=C(O)/C=C/c1ccc(O)c(O)c1` [VA-1, Hispolon], the “activity against PC-3 (previous study)” value [1] is given as “active”, the “activity against HCT-116 (previous study)” value [2] is given as “active” and the “activity against MCF-7 (previous study)” value [3] is given as “active”.
For `COc1cc(/C=C/C(=O)CC(C)=O)ccc1O` [VA-2, hispolon methyl ether], the “activity against PC-3 (previous study)” value [1] is listed as “active”, the “morphological analysis (cell number, cell size)” value ([4]; 1 μM) is listed as “marked reduction of cell number; also recorded: significant reduction of cell number” and the IC50 ([5]; read-out: observed mean IC50 values in colon and prostate cancer cell lines) is listed as 1.4 to 6.3 µM. The “morphological analysis (cell number, cell size)” value ([6]; 1 μM) was “marked reduction of cell number; also recorded: significant reduction of cell number”, the “activity against HCT-116 (previous study)” value [2] was “active” and the “activity against MCF-7 (previous study)” value [3] was “active”.
In the case of `CC(=O)CC(=O)/C=C/c1ccc(O)cc1` [VA-3, dehydroxy hispolon], the “activity against PC-3 (previous study)” value [1] is listed as “active”, the “activity against HCT-116 (previous study)” value [2] is listed as “active” and the “activity against MCF-7 (previous study)” value [3] is listed as “active”.
`Cc1cc(/C=C/c2ccc(O)c(O)c2)on1` [VA-7] gave an IC50 [5, 10] of 3.3 to 10.7 µM.
For `COc1ccc(/C=C/c2cc(C)n[nH]2)cc1` [VA-15, (E)-5-(4-methoxystyryl)-3-methyl-1H-Pyrazole], the IC50 [5, 10] was 3.3 to 10.7 µM.
In the case of `COc1cc(CCC(=O)CC(C)=O)ccc1O` [VA-16], the IC50 [7] is reported as > 100 µM, the morphological characteristics ([4]; concentrations up to 100 μM) is reported as “no significant change” and the “activity (inhibition of cell survival) in the tested concentration range” value ([5]; MTT, concentrations up to 100 μM) is reported as “no significant activity”. For the same molecule, the morphological characteristics ([6]; concentrations up to 100 μM) was “no significant change”.
In the case of `COc1ccc(CCC(=O)CC(C)=O)cc1` [VA-18, 6-(4-methoxyphenyl)hexane-2,4-dione], the IC50 at 72 h [8] is reported as 51.2 ± 10.3 µM and the IC50 [9] is reported as 50.2 ± 8.9 µM.
